According to the RNAGym collection of RNA variant scans (doi:10.1002/anie.201605470):

B1: Osa-1-4 twister ribozyme (parent)
chain: CCGCCUAACACUGCCAAUGCCGGUCCCAAGCCCGGAUAAAAGUGGAGGGGGCGG

Variants of: B1
Test: self-cleavage, relative activity (ratio to wild type); higher = more cleavage; co-transcriptional
In short: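 A DNA template was synthesised for a 54-nucleotide twister ribozyme from Oryza sativa, with 97 % wild-type base and 1 % of each other base at each of the 48 positions downstream of the cleavage site. The ribozyme cleaved itself co-transcriptionally during 2 h of in vitro transcription at 37 °C. Reverse transcription with a template-switching oligonucleotide, PCR amplification and deep sequencing followed, and cleavage status came from reads with or without upstream sequence. Relative activity is the fraction cleaved normalised to wild type.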

Row | Variant | self-cleavage
1 | A8G G45C | 0.05
2 | A8G G45U | 0.14
3 | A8G G47A | 0.11
4 | A8G G47C | 0.07
5 | A8G G47U | 0.1
6 | A8G G48A | 0.06
7 | A8G G48C | 0.05
8 | A8G G48U | 0.04
9 | A8G G49A | 0.08
10 | A8G G49C | 0.05
11 | A8G G49U | 0.06
12 | A8G G50A | 0.53
13 | A8G G50C | 0.27
14 | A8G G50U | 0.43
15 | A8G G51A | 0.22
16 | A8G G51C | 0.08
17 | A8G G51U | 0.11
18 | A8G G53A | 0.16
19 | A8G G53C | 0.08
20 | A8G G53U | 0.11
21 | A8G G54A | 0.27
22 | A8G G54C | 0.21
23 | A8G G54U | 0.32
24 | A8G U12A | 0.16

Row | Variant | self-cleavage
25 | A8G U12C | 0.12
26 | A8G U12G | 0.15
27 | A8G U18A | 0.57
28 | A8G U18C | 0.39
29 | A8G U18G | 0.49
30 | A8G U24A | 0.12
31 | A8G U24C | 0.1
32 | A8G U24G | 0.03
33 | A8G U37A | 0.56
34 | A8G U37C | 0.68
35 | A8G U37G | 0.75
36 | A8G U43A | 0.23
37 | A8G U43C | 0.14
38 | A8G U43G | 0.15
39 | A8U | 0.49
40 | A8U C9A | 0.09
41 | A8U C9G | 0.11
42 | A8U C9U | 0.09
43 | A8U C11A | 0.08
44 | A8U C11G | 0.08
45 | A8U C11U | 0.11
46 | A8U C14A | 0.04
47 | A8U C14G | 0.05
48 | A8U C14U | 0.1

Row | Variant | self-cleavage
49 | A8U C15A | 0.08
50 | A8U C15G | 0.15
51 | A8U C15U | 0.08
52 | A8U C20A | 0.48
53 | A8U C20G | 0.06
54 | A8U C20U | 0.41
55 | A8U C21A | 0.08
56 | A8U C21G | 0.07
57 | A8U C21U | 0.28
58 | A8U C25A | 0.07
59 | A8U C25G | 0.05
60 | A8U C25U | 0.11
61 | A8U C26A | 0.03
62 | A8U C26G | 0.05
63 | A8U C26U | 0.12
64 | A8U C27A | 0.06
65 | A8U C27G | 0.05
66 | A8U C27U | 0.07
67 | A8U C31A | 0.03
68 | A8U C31G | 0.05
69 | A8U C31U | 0.06
70 | A8U C32A | 0.03
71 | A8U C32G | 0.07
72 | A8U C32U | 0.06

Row | Variant | self-cleavage
73 | A8U C33A | 0.05
74 | A8U C33G | 0.04
75 | A8U C33U | 0.09
76 | A8U C52A | 0.25
77 | A8U C52G | 0.49
78 | A8U C52U | 0.57
79 | A8U G13A | 0.05
80 | A8U G13C | 0.03
81 | A8U G13U | 0.02
82 | A8U G19A | 0.08
83 | A8U G19C | 0.03
84 | A8U G19U | 0.05
85 | A8U G22A | 0.12
86 | A8U G22C | 0.03
87 | A8U G22U | 0.08
88 | A8U G23A | 0.08
89 | A8U G23C | 0.04
90 | A8U G23U | 0.03
91 | A8U G30A | 0.02
92 | A8U G30C | 0.03
93 | A8U G30U | 0.02
94 | A8U G34A | 0.13
95 | A8U G34C | 0.09
96 | A8U G34U | 0.1

Row | Variant | self-cleavage
97 | A8U G35A | 0.27
98 | A8U G35C | 0.08
99 | A8U G35U | 0.18
100 | A8U G42A | 0.1
101 | A8U G42C | 0.06
102 | A8U G42U | 0.03
103 | A8U G44A | 0.27
104 | A8U G44C | 0.09
105 | A8U G44U | 0.13
106 | A8U G45A | 0.05
107 | A8U G45C | 0.04
108 | A8U G45U | 0.08
109 | A8U G47A | 0.06
110 | A8U G47C | 0.05
111 | A8U G47U | 0.05
112 | A8U G48A | 0.05
113 | A8U G48C | 0.05
114 | A8U G48U | 0.04
115 | A8U G49A | 0.05
116 | A8U G49C | 0.04
117 | A8U G49U | 0.05
118 | A8U G50A | 0.26
119 | A8U G50C | 0.24
120 | A8U G50U | 0.35

Row | Variant | self-cleavage
121 | A8U G51A | 0.14
122 | A8U G51C | 0.04
123 | A8U G51U | 0.08
124 | A8U G53A | 0.12
125 | A8U G53C | 0.05
126 | A8U G53U | 0.1
127 | A8U G54A | 0.17
128 | A8U G54C | 0.13
129 | A8U G54U | 0.32
130 | A8U U12A | 0.1
131 | A8U U12C | 0.06
132 | A8U U12G | 0.07
133 | A8U U18A | 0.39
134 | A8U U18C | 0.26
135 | A8U U18G | 0.56
136 | A8U U24A | 0.03
137 | A8U U24C | 0.05
138 | A8U U24G | 0.02
139 | A8U U37A | 0.31
140 | A8U U37C | 0.36
141 | A8U U37G | 0.54
142 | A8U U43A | 0.09
143 | A8U U43C | 0.08
144 | A8U U43G | 0.08

Row | Variant | self-cleavage
145 | C9A | 0.48
146 | C9A G13A | 0.02
147 | C9A G13C | 0.03
148 | C9A G13U | 0.04
149 | C9A G19A | 0.1
150 | C9A G19C | 0.04
151 | C9A G19U | 0.07
152 | C9A G22A | 0.34
153 | C9A G22C | 0.03
154 | C9A G22U | 0.12
155 | C9A G23A | 0.06
156 | C9A G23C | 0.01
157 | C9A G23U | 0.02
158 | C9A G30A | 0.02
159 | C9A G30C | 0.02
160 | C9A G30U | 0.01
161 | C9A G34A | 0.19
162 | C9A G34C | 0.08
163 | C9A G34U | 0.11
164 | C9A G35A | 0.24
165 | C9A G35C | 0.11
166 | C9A G35U | 0.32
167 | C9A G42A | 0.09
